Published values pooled from the literature.
Each line is one published result; the experiments were not run side by side.
HTR2B: 5-hydroxytryptamine receptor 2B (HTR2B, Homo sapiens, UniProt P41595)
HTR2C: 5-hydroxytryptamine receptor 2C (HTR2C, Homo sapiens, UniProt P28335)
mraY: mraY (Staphylococcus aureus, UniProt Q2FZ93)

With `Cc1cc(F)cc2c(CCC(=O)N[C@@H]3C(=O)NC[C@H]3O)c(-c3ccc(F)cc3)[nH]c12` the inhibition was 10% (HTR2B; cell-free assay; 10 µM).
For `CC[N+]1(C)CCc2cc(OC)c(OC)c3c2C1Cc1cccc(OC)c1-3` (stereo not drawn), the inhibition was -19% (HTR2C; ligand displacement, radioligand; 10 µM).
`CCCCCCC#Cc1cncc(-c2nnc(SCc3cc([N+](=O)[O-])cc([N+](=O)[O-])c3)n2CCCN)c1` has an inhibition of 100% (mraY; cell-free assay, inhibitor; 250 µM).
For `CCN1/C(=C/C(C)=O)Sc2ccc(F)cc21`, the inhibition was 20.8% (Substance-P receptor (TACR1, Homo sapiens, UniProt P25103); ligand displacement, radioligand; 10 µM).
With `NC/C(=C\F)COc1cccc(Cn2c(=S)[nH]c(=O)c3[nH]cnc32)c1` the inhibition was under 50% (B2 bradykinin receptor (BDKRB2, Homo sapiens, UniProt P30411); ligand displacement, radioligand; 10 µM).
`CCCCCCC#Cc1cncc(-c2nnc(SCc3cc(C(F)(F)F)cc(C(F)(F)F)c3)n2CCCN)c1` gave an inhibition of 53% (mraY; cell-free assay, inhibitor; 250 µM).
For `COc1cc2c3c(c1OC)-c1c(OC)ccc(-c4ccc(C#N)cc4)c1CC3N(C)CC2` (stereo not drawn), the inhibition was 65% (HTR2B; ligand displacement, radioligand; 10 µM).
`CCCCCCC#Cc1cncc(-c2nnc(SCCCn3ccc(=O)[nH]c3=O)n2C)c1` gave an inhibition of 7% (mraY; enzyme activity, inhibitor; 100 µM).
The inhibition of `COc1cc2c3c(c1OC)-c1c(OC)ccc(N4CCOCC4)c1CC3N(C)CC2` (stereo not drawn) is reported as 50% (HTR2C; ligand displacement, radioligand; 10 µM).
For `Cc1cc(O)c(-c2ccc([C@@H](C)CN(C)C)cc2)c2c1[nH]c(=O)c1sccc12`, the inhibition was 1.28% (Acylglycerol kinase, mitochondrial (Homo sapiens, UniProt Q53H12); enzyme activity, inhibitor; 0.1 µM, lysate).
`CCCCCCC#Cc1cncc(-c2nnc(SCc3ccc(Cl)cc3)n2CCO)c1` has an inhibition of 0% (mraY; cell-free assay, inhibitor; 250 µM).
`COc1cc2c3c(c1OC)-c1c(OC)ccc(NC(C)=O)c1CC3N(C)CC2` (stereo not drawn) gave an inhibition of 3% (HTR2C; ligand displacement, radioligand; 10 µM).
